Assay results: ChEMBL document CHEMBL4689842, “EUbOPEN Chemogenomics Library wave 1” (2021)
“And” between values parts separate entries of the source, which are not always exact repeats. Equal values may be shown once.

Test system: U2OS
Test: Multiplex assay against U2OS
Format: toxicity, cell-based
Settings: human
Outline: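 Imaging took place on a CQ1 microscope at 37°C and 5% CO2 once compound had been added to live cells stained at seeding with Hoechst33342, BioTracker Green Microtubule Cytoskeleton Dye, MitoTracker Red and Annexin V Alexa Fluor 680. CellPathfinder machine-learning gating classed cells as Hoechst high-intensity objects or normal cells, classed normal cells as having healthy, pyknosed or fragmented nuclei, and classed pyknosed cells as mitotic or apoptotic. Tubulin, mitochondrial-mass and membrane-permeability phenotypes are per cents of the healthy-nucleus cells.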

[1] = 12 h, 1 µM, compound concentration 1 uM, replicate 1
[2] = 12 h, 1 µM, compound concentration 1 uM, replicate 2
[3] = 12 h, 10 µM, compound concentration 10 uM, replicate 1
[4] = 12 h, 10 µM, compound concentration 10 uM, replicate 2
[5] = 24 h, 1 µM, compound concentration 1 uM, replicate 1
[6] = 24 h, 1 µM, compound concentration 1 uM, replicate 2
[7] = 24 h, 10 µM, compound concentration 10 uM, replicate 1
[8] = 24 h, 10 µM, compound concentration 10 uM, replicate 2
[9] = 48 h, 1 µM, compound concentration 1 uM, replicate 1
[10] = 48 h, 1 µM, compound concentration 1 uM, replicate 2
[11] = 48 h, 10 µM, compound concentration 10 uM, replicate 1
[12] = 48 h, 10 µM, compound concentration 10 uM, replicate 2

With CN1CCCC(n2nc(Cc3ccc(Cl)cc3)c3ccccc3c2=O)CC1.Cl (stereo unspecified) [AZELASTINE HYDROCHLORIDE] the “Population Apoptotic (%)” value [1] was 42%, the “Population Fragmented Nuclei (%)” value [1] was 12% and the “Population Healthy Nuclei (%)” value [1] was 71%. For the same molecule, the “Population Hoechst High Intensity Objects (%)” value [1] was 8%, the “Population Membrane Permeable-Phenotype (%)” value [1] was 11% and the “Population Mitochondria Different-Phenotype (%)” value [1] was 64%. For the same molecule, the “Population Mitotic Cells (%)” value [1] was 57%, the “Population Normal (%)” value [1] was 91% and the “Population Pyknosed Nuclei (%)” value [1] was 16%. For the same molecule, the “Population Tubulin-Different-Phenotype (%)” value [1] was 70%, the “Total Cell Count” value [1] was 95 and the “Population Apoptotic (%)” value [2] was 25%. For the same molecule, the “Population Fragmented Nuclei (%)” value [2] was 6%, the “Population Healthy Nuclei (%)” value [2] was 84% and the “Population Hoechst High Intensity Objects (%)” value [2] was 11%. The “Population Membrane Permeable-Phenotype (%)” value [2] was 7%, the “Population Mitochondria Different-Phenotype (%)” value [2] was 57% and the “Population Mitotic Cells (%)” value [2] was 75%. For the same molecule, the “Population Normal (%)” value [2] was 88%, the “Population Pyknosed Nuclei (%)” value [2] was 8% and the “Population Tubulin-Different-Phenotype (%)” value [2] was 68%. The “Total Cell Count” value [2] was 51, the “Population Apoptotic (%)” value [3] was 63% and the “Population Fragmented Nuclei (%)” value [3] was 18%. For the same molecule, the “Population Healthy Nuclei (%)” value [3] was 52%, the “Population Hoechst High Intensity Objects (%)” value [3] was 12% and the “Population Membrane Permeable-Phenotype (%)” value [3] was 77%. For the same molecule, the “Population Mitochondria Different-Phenotype (%)” value [3] was 97%, the “Population Mitotic Cells (%)” value [3] was 36% and the “Population Normal (%)” value [3] was 87%. The “Population Pyknosed Nuclei (%)” value [3] was 28%, the “Population Tubulin-Different-Phenotype (%)” value [3] was 97% and the “Total Cell Count” value [3] was 87. The “Population Apoptotic (%)” value [4] was 57%, the “Population Fragmented Nuclei (%)” value [4] was 14% and the “Population Healthy Nuclei (%)” value [4] was 70%. The “Population Hoechst High Intensity Objects (%)” value [4] was 4%, the “Population Membrane Permeable-Phenotype (%)” value [4] was 84% and the “Population Mitochondria Different-Phenotype (%)” value [4] was 98%. The “Population Mitotic Cells (%)” value [4] was 42%, the “Population Normal (%)” value [4] was 95% and the “Population Pyknosed Nuclei (%)” value [4] was 15%. For the same molecule, the “Population Tubulin-Different-Phenotype (%)” value [4] was 100%, the “Total Cell Count” value [4] was 96 and the “Population Apoptotic (%)” value [5] was 33%. The “Population Fragmented Nuclei (%)” value [5] was 16%, the “Population Healthy Nuclei (%)” value [5] was 65% and the “Population Hoechst High Intensity Objects (%)” value [5] was 5%. For the same molecule, the “Population Membrane Permeable-Phenotype (%)” value [5] was 5%, the “Population Mitochondria Different-Phenotype (%)” value [5] was 70% and the “Population Mitotic Cells (%)” value [5] was 66%. For the same molecule, the “Population Normal (%)” value [5] was 94%, the “Population Pyknosed Nuclei (%)” value [5] was 17% and the “Population Tubulin-Different-Phenotype (%)” value [5] was 68%. For the same molecule, the “Total Cell Count” value [5] was 108, the “Population Apoptotic (%)” value [6] was 50% and the “Population Fragmented Nuclei (%)” value [6] was 7%. For the same molecule, the “Population Healthy Nuclei (%)” value [6] was 76%, the “Population Hoechst High Intensity Objects (%)” value [6] was 8% and the “Population Membrane Permeable-Phenotype (%)” value [6] was 10%. For the same molecule, the “Population Mitochondria Different-Phenotype (%)” value [6] was 57%, the “Population Mitotic Cells (%)” value [6] was 50% and the “Population Normal (%)” value [6] was 91%. The “Population Pyknosed Nuclei (%)” value [6] was 15%, the “Population Tubulin-Different-Phenotype (%)” value [6] was 50% and the “Total Cell Count” value [6] was 57. The “Population Apoptotic (%)” value [7] was 90%, the “Population Fragmented Nuclei (%)” value [7] was 29% and the “Population Healthy Nuclei (%)” value [7] was 46%. The “Population Hoechst High Intensity Objects (%)” value [7] was 10%, the “Population Membrane Permeable-Phenotype (%)” value [7] was 95% and the “Population Mitochondria Different-Phenotype (%)” value [7] was 97%. For the same molecule, the “Population Mitotic Cells (%)” value [7] was 9%, the “Population Normal (%)” value [7] was 89% and the “Population Pyknosed Nuclei (%)” value [7] was 24%. The “Population Tubulin-Different-Phenotype (%)” value [7] was 100%, the “Total Cell Count” value [7] was 99 and the “Population Apoptotic (%)” value [8] was 95%. The “Population Fragmented Nuclei (%)” value [8] was 16%, the “Population Healthy Nuclei (%)” value [8] was 58% and the “Population Hoechst High Intensity Objects (%)” value [8] was 4%. The “Population Membrane Permeable-Phenotype (%)” value [8] was 98%, the “Population Mitochondria Different-Phenotype (%)” value [8] was 100% and the “Population Mitotic Cells (%)” value [8] was 4%. For the same molecule, the “Population Normal (%)” value [8] was 95%, the “Population Pyknosed Nuclei (%)” value [8] was 25% and the “Total Cell Count” value [8] was 96. For the same molecule, the “Population Apoptotic (%)” value [9] was 54%, the “Population Fragmented Nuclei (%)” value [9] was 15% and the “Population Healthy Nuclei (%)” value [9] was 67%. For the same molecule, the “Population Hoechst High Intensity Objects (%)” value [9] was 6%, the “Population Membrane Permeable-Phenotype (%)” value [9] was 5% and the “Population Mitochondria Different-Phenotype (%)” value [9] was 37%. The “Population Mitotic Cells (%)” value [9] was 45%, the “Population Normal (%)” value [9] was 93% and the “Population Pyknosed Nuclei (%)” value [9] was 16%. For the same molecule, the “Population Tubulin-Different-Phenotype (%)” value [9] was 53%, the “Total Cell Count” value [9] was 143 and the “Population Apoptotic (%)” value [10] was 50%. For the same molecule, the “Population Fragmented Nuclei (%)” value [10] was 11%, the “Population Healthy Nuclei (%)” value [10] was 74% and the “Population Hoechst High Intensity Objects (%)” value [10] was 7%. For the same molecule, the “Population Membrane Permeable-Phenotype (%)” value [10] was 16%, the “Population Mitochondria Different-Phenotype (%)” value [10] was 41% and the “Population Mitotic Cells (%)” value [10] was 50%. For the same molecule, the “Population Normal (%)” value [10] was 92%, the “Population Pyknosed Nuclei (%)” value [10] was 14% and the “Population Tubulin-Different-Phenotype (%)” value [10] was 47%. The “Total Cell Count” value [10] was 77, the “Population Apoptotic (%)” value [11] was 87% and the “Population Fragmented Nuclei (%)” value [11] was 23%. The “Population Healthy Nuclei (%)” value [11] was 39%, the “Population Hoechst High Intensity Objects (%)” value [11] was 11% and the “Population Membrane Permeable-Phenotype (%)” value [11] was 93%. The “Population Mitochondria Different-Phenotype (%)” value [11] was 100%, the “Population Mitotic Cells (%)” value [11] was 12% and the “Population Normal (%)” value [11] was 88%. The “Population Pyknosed Nuclei (%)” value [11] was 36%, the “Total Cell Count” value [11] was 95 and the “Population Apoptotic (%)” value [12] was 93%. The “Population Fragmented Nuclei (%)” value [12] was 22%, the “Population Healthy Nuclei (%)” value [12] was 48% and the “Population Hoechst High Intensity Objects (%)” value [12] was 5%. For the same molecule, the “Population Membrane Permeable-Phenotype (%)” value [12] was 98%, the “Population Mitochondria Different-Phenotype (%)” value [12] was 98% and the “Population Mitotic Cells (%)” value [12] was 6%. The “Population Normal (%)” value [12] was 94%, the “Population Pyknosed Nuclei (%)” value [12] was 29% and the “Population Tubulin-Different-Phenotype (%)” value [12] was 100%. For the same molecule, the “Total Cell Count” value [12] was 119.
For Cn1c(-c2csc(C3CCN(CC4=NC5N=CC=CC5N4)CC3)n2)nc2ccccc21 (stereo unspecified) [BAY-070], the “Population Fragmented Nuclei (%)” value [3] was 2% and 3%, the “Population Healthy Nuclei (%)” value [3] was 90% and the “Population Hoechst High Intensity Objects (%)” value [3] was 5% and 3%. For the same molecule, the “Population Membrane Permeable-Phenotype (%)” value [3] was 6%, the “Population Mitochondria Different-Phenotype (%)” value [3] was 10% and the “Population Mitotic Cells (%)” value [3] was 91% and 70%. For the same molecule, the “Population Normal (%)” value [3] was 94% and 96%, the “Population Pyknosed Nuclei (%)” value [3] was 6% and 11% and the “Population Tubulin-Different-Phenotype (%)” value [3] was 22% and 8%. For the same molecule, the “Total Cell Count” value [3] was 183 and 214, the “Population Fragmented Nuclei (%)” value [4] was 13% and 7% and the “Population Healthy Nuclei (%)” value [4] was 84% and 89%. The “Population Hoechst High Intensity Objects (%)” value [4] was 12% and 13%, the “Population Membrane Permeable-Phenotype (%)” value [4] was 19% and 8% and the “Population Mitochondria Different-Phenotype (%)” value [4] was 21% and 25%. The “Population Mitotic Cells (%)” value [4] was 100% and 66%, the “Population Normal (%)” value [4] was 87% and 86% and the “Population Pyknosed Nuclei (%)” value [4] was 2%. For the same molecule, the “Population Tubulin-Different-Phenotype (%)” value [4] was 19% and 34%, the “Total Cell Count” value [4] was 96 and 145 and the “Population Apoptotic (%)” value [7] was 50% and 40%. For the same molecule, the “Population Fragmented Nuclei (%)” value [7] was 5% and 3%, the “Population Healthy Nuclei (%)” value [7] was 88% and 92% and the “Population Hoechst High Intensity Objects (%)” value [7] was 3% and 2%. The “Population Membrane Permeable-Phenotype (%)” value [7] was 10%, the “Population Mitochondria Different-Phenotype (%)” value [7] was 17% and 14% and the “Population Mitotic Cells (%)” value [7] was 50% and 60%. For the same molecule, the “Population Normal (%)” value [7] was 96% and 97%, the “Population Pyknosed Nuclei (%)” value [7] was 6% and 3% and the “Population Tubulin-Different-Phenotype (%)” value [7] was 15% and 30%. For the same molecule, the “Total Cell Count” value [7] was 265 and 259, the “Population Apoptotic (%)” value [8] was 20% and 33% and the “Population Fragmented Nuclei (%)” value [8] was 7% and 6%. The “Population Healthy Nuclei (%)” value [8] was 87% and 84%, the “Population Hoechst High Intensity Objects (%)” value [8] was 12% and the “Population Mitochondria Different-Phenotype (%)” value [8] was 25% and 27%. For the same molecule, the “Population Mitotic Cells (%)” value [8] was 80% and 66%, the “Population Normal (%)” value [8] was 87% and the “Population Pyknosed Nuclei (%)” value [8] was 5% and 8%. The “Population Tubulin-Different-Phenotype (%)” value [8] was 19% and 39% and the “Total Cell Count” value [8] was 108 and 180.
